In the library only some 1.8% were active in any assay of this set; here they are far more common.
Tb MetRS inh = T. brucei MetRS inhibitors, primary screen, biochemical, luminescence; methionyl-tRNA synthetase (Trypanosoma brucei brucei); purified T. brucei MetRS, ATP depletion, Kinase-Glo luminescence; inhibition, % at 11.9 µM; 0.4% of 360,000 active; AID 624268, 2012;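 active means inhibition above a per-plate cutoff of the control wells' mean inhibition plus 3 SD, cut at about 5.5% in these data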;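 further: 0% = DMSO wells median and 100% = median of wells with control inhibitor compound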
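Material: parasite MetRS enzyme / Replication: singlicate, one well per compound / Signal: luminescence of leftover ATP / Schedule: 2 h aminoacylation at 25 °C after 15 min preincubation / Medium: HEPES-MgCl2-KCl buffer plus DTT, spermine, BSA, pyrophosphatase / Doses: 11.9 µM single point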
Rev-erbA mod = modulators of Rev-erb alpha DNA binding, primary screen, biochemical, FITC-DNA, fluorescence polarization, uHTS | Rev-erbα–FITC-DNA binding, 90 min | Nuclear receptor subfamily 1 group D member 1 (Homo sapiens), P20393 | AID 1259318, 2017 | 0.79% of 370,000 active | activity, % at 10 µM;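 active means activity above about 14%, limit read from the data; passing the limit was not always enough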;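 further: 0% = DMSO wells with 35 nM protein and 100% = DMSO wells with 750 nM protein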
PG9 binder = binders of HIV-1 gp120 antibody PG9, primary screen, biochemical, TR-FRET. HIV-1 gp120 / PG9 antibody interaction. TR-FRET gp120-PG9 antibody binding. inhibition, % at 6.7 µM. 0.43% of 360,000 active; in the data active means inhibition above about 8.5%
Rin1 Abl inh = inhibitors of Rin1-Abl protein binding, primary screen, biochemical, TR-FRET; Tyrosine-protein kinase ABL1 (Homo sapiens) + Ras and Rab interactor 1 (Homo sapiens), …; inhibition, % at 7.35 µM; 0.4% of 360,000 active; AID 588664, 2011; in the data active means inhibition above about 5%, passing the limit was not always enough
Target sequence (P00519 whole entry, looked up): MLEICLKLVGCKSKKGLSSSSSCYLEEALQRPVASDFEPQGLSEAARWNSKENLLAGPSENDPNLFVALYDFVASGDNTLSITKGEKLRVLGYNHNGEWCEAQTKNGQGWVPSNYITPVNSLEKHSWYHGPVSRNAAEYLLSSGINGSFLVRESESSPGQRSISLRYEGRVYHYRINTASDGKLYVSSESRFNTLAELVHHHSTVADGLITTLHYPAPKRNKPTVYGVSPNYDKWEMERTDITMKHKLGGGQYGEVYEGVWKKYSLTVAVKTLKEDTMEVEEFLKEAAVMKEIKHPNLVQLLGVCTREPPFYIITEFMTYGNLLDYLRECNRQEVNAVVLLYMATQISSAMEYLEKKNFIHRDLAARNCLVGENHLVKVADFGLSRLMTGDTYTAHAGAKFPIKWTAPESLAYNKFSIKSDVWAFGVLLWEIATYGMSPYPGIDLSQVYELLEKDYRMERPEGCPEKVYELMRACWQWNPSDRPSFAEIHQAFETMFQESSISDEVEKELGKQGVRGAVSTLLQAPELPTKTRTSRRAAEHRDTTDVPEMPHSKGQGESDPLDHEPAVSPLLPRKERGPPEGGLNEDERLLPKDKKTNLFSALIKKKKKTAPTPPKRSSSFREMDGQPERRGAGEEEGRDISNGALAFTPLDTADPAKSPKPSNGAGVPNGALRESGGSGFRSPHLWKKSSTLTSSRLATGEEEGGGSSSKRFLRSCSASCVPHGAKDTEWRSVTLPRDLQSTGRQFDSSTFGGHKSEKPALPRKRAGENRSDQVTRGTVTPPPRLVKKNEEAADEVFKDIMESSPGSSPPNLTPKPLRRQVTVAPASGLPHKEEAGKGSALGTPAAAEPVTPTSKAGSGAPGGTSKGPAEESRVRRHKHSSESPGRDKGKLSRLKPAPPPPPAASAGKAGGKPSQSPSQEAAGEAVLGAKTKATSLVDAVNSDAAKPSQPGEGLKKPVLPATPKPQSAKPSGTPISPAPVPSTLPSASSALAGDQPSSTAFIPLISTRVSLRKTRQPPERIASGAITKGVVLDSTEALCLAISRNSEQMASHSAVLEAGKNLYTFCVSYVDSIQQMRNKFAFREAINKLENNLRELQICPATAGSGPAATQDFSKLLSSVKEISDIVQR
Target sequence (Q13671 whole entry, looked up): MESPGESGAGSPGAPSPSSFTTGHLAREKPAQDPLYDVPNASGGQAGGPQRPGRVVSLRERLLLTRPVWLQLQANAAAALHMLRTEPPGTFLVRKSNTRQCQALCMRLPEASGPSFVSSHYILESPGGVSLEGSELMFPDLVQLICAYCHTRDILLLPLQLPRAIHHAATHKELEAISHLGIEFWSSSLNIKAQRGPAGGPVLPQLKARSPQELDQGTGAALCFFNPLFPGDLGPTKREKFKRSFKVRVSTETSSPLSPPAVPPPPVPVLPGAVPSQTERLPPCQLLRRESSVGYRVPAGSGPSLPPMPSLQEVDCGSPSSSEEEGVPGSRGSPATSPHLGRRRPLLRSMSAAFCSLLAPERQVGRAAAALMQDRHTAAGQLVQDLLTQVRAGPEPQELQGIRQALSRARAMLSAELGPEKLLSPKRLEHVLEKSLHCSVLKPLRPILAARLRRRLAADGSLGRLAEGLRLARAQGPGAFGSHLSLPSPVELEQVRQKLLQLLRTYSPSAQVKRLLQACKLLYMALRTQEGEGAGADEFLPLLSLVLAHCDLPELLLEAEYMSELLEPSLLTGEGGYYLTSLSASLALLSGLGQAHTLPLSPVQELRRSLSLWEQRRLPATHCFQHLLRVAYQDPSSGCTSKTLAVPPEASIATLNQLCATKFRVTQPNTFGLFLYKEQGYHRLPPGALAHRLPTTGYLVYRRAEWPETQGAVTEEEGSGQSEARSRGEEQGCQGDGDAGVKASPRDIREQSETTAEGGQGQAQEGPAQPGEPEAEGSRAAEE
TbMetRS confirm = T. brucei MetRS inhibitors, confirmation, biochemical, luminescence; inhibition, % at 11.9 µM; T. brucei MetRS enzyme, luminescence (ATP depletion); shares compounds with Tb MetRS inh; 93% of 1,400 active; in the data active means inhibition above about 7%
Jurkat cytotox = Jurkat T cell cytotoxicity, cytotoxicity control for T. brucei MetRS inhibitor project, luminescence, high throughput; shares compounds with Tb MetRS inh; Jurkat cells viability, ATP luminescence; inhibition, % at 8.3 µM; 12% of 1,400 active; in the data active means inhibition above about 15%;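 further: 0% = vehicle and 100% = reference inhibitor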
TbMetRS FP orth = T. brucei MetRS inhibitors, orthogonal assay for T. brucei MetRS inhibitor project, biochemical, fluorescence polarization; 44% of 1,400 active; purified T. brucei MetRS; shares compounds with Tb MetRS inh; inhibition, % at 11.9 µM; in the data active means inhibition above about 17%;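 further: 0% = vehicle wells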
The depositor's hits bear a star; . = no result given.

SMILES | Tb MetRS inh | Rev-erbA mod | PG9 binder | Rin1 Abl inh | TbMetRS confirm | Jurkat cytotox | TbMetRS FP orth
COc1ccc(OC)c(C2C(C#N)=C(N)Oc3cc(N)ccc32)c1 (configuration not stated) | 36* | -1 | -2 | 2 | 4 | 12 | 4
Cc1ccc(C(=O)/C=C/c2c[nH]c3ccccc23)cc1 | 1 | 8 | -3 | 1 | . | . | .
O=C(c1ccc(Cn2c(=O)[nH]c3ccsc3c2=O)cc1)N1CCN(c2ccccc2)CC1 | -1 | 1 | 0 | -1 | . | . | .
COc1cccc(NC(=O)CSc2nc3ccccc3c(=O)n2Cc2cccs2)c1 | 0 | -1 | -2 | -5 | . | . | .
CC1CC(C(=O)Nc2ccccc2)C(=O)O1 (configuration not stated) | 2 | -2 | 0 | 2 | . | . | .
Oc1c(Cl)cc(Cl)c(Cl)c1CN1CCOCC1 | 0 | 5 | -1 | 2 | . | . | .
COc1cccc(-c2c(C(=O)O)cc(O)c3ccc(OC)cc23)c1 | 0 | 3 | 0 | -1 | . | . | .
COc1cccc(NC(=O)CSCC(=O)O)c1 | -2 | 0 | -1 | 2 | . | . | .
N#Cc1c(NCCCO)nc(NCc2ccccc2)c2c1CCN(Cc1ccccc1)C2 | 42* | -2 | -3 | -3 | 36* | 0 | 19*
COc1ccc2c(Cl)c(C(=O)NN)sc2c1 | -1 | 0 | -2 | -2 | . | . | .
COc1ccc(C(=O)N/C(=C\c2cccs2)c2nc3ccccc3[nH]2)cc1OC | 8.2* | 2 | -14 | -2 | 16* | 0 | 2
N#Cc1nc(COc2ccc(Cl)cc2)oc1NCc1ccc2c(c1)OCO2 | 5.7* | 3 | 0 | -1 | 9.8* | 1 | 12
COC(=O)/C(=C\Nc1ccc(OC)cc1)NC(=O)c1ccc(Cl)cc1Cl | 20* | -1 | 0 | 4 | 57* | 7 | 30*
O=C(Nc1nnc(COc2ccccc2F)s1)Nc1ccccc1F | 15* | 4 | -1 | 1 | 25* | 4 | 12
O=C(NCCCn1ccnc1)c1cc(-c2cccnc2)nc2ccc(Br)cc12 | -1 | -1 | 6 | -6 | . | . | .
Oc1[nH]c(=S)sc1C=C1N=c2ccccc2=N1 | 6.5* | -1 | -10 | 1 | 15* | 5 | 6
Cc1cccc(N2C(=O)CC(N3CCC(c4nc5ccccc5[nH]4)CC3)C2=O)c1 (configuration not stated) | 2 | -2 | -1 | -4 | . | . | .
CCc1nnc(N/N=C\c2ccc(OC(C)=O)c(OC)c2)n1N | 6.6* | -8 | 0 | 7 | 4 | 4 | 4
COc1cccc(C2c3[nH]c4ccccc4c3C[C@H]3C(=O)N(C)CC(=O)N23)c1 (some centres not stated) | 16* | 0 | -1 | 4 | 31* | 2 | 10
Brc1cccc(CNc2nc3ccccc3n2CCN2CCCCC2)c1 | 4 | 2 | -2 | 0 | . | . | .
CC(=O)NS(=O)(=O)c1ccc(NC(=O)/C=C/c2cn(-c3ccccc3)nc2-c2ccccc2)cc1 | 51* | -5 | -2 | 0 | 49* | -4 | 42*
C[C@H](O)[C@@H]1CN2CCc3c([nH]c4ccccc34)[C@@H]2C[C@@H]1N(C)C(=S)NCCc1ccccc1 | 7.8* | 2 | -1 | -6 | 6.7* | 6 | 11
CCOc1ccc(NC(=O)CN(C)C(=O)c2cc(S(=O)(=O)N3CCCCCC3)ccc2OC)cc1OCC | 0 | 3 | 1 | 1 | . | . | .
CCCC1CCC2(CC1)CCC2OC(=S)Nc1ccccc1Cl (configuration not stated) | . | 0 | . | . | . | . | .
CCCCNc1nc2ccccc2[nH]1 | 8.0* | -7 | 0 | 1 | 14* | 2 | 6
SMILES | Tb MetRS inh | Rev-erbA mod | PG9 binder | Rin1 Abl inh | TbMetRS confirm | Jurkat cytotox | TbMetRS FP orth
O=C(CCc1nc2ccccc2c(=O)[nH]1)OCCOc1ccc(Cl)cc1 | 16* | 0 | -2 | 5 | 30* | 5 | 19*
CCN(C(=O)COC(=O)Cn1c(C)csc1=O)c1c(N)n(Cc2ccccc2)c(=O)[nH]c1=O | 0 | 2 | 0 | -7 | . | . | .
Cc1ccc(CNC(=O)O[C@H]2CC[C@@]34CCCN3C(=O)CCC[C@H]4C2)o1 | . | 5 | . | . | . | . | .
O=C(c1cnccn1)N1CCc2c([nH]c3ccccc23)C1c1cccc(Cl)c1 (configuration not stated) | 7.0* | 10 | -1 | 1 | 10* | 8 | 2
O=C(OCC(=O)c1c[nH]c2ccccc12)c1ccc(OC(F)F)cc1 | 12* | 8 | -2 | 0 | 31* | 4 | 29*
CCCn1c(NCc2cc(OC)ccc2OC)nc2ccccc21 | 11* | 4 | -2 | 1 | 20* | 5 | 4
CCc1ccc(NC(=O)c2ccc(-n3cncn3)c([N+](=O)[O-])c2)cc1 | 13* | 1 | -1 | 0 | 39* | 1 | 20*
CSc1ccc(/C=C2\C(=N)N3N=C(CC(=O)N4CCOCC4)SC3=NC2=O)cc1 | -1 | 11 | 1 | 1 | . | . | .
COC(=O)[C@]12C[C@H](CC(=O)NCCC(C)C)C(=O)N(Cc3ccccc3)C1=C[C@H](COCc1ccccc1)O[C@@H]2C | . | 3 | . | . | . | . | .
CC1(C)C2CCC1(C)C(O)C2 (configuration not stated) | . | 0 | . | . | . | . | .
COc1cc(C2C(C#N)=C(N)Oc3cc(C)n(CCc4ccccc4)c(=O)c32)cc2c1OCO2 (configuration not stated) | 85* | -1 | 1 | -13 | 11* | 0 | 6
O=C(CCc1nc2ccccc2c(=O)[nH]1)OCc1ccccc1F | 1 | -2 | 2 | -2 | . | . | .
C[C@@H]1CN([C@H](C)CO)S(=O)(=O)c2ccc(C3=CCCCC3)cc2O[C@H]1CN(C)C(=O)Cc1cccnc1 | -1 | 3 | 0 | 2 | . | . | .
Cc1ccc(CCN2CC(C(=O)NCCCN3CCC(C)CC3)CC2=O)cc1 (configuration not stated) | 0 | -6 | 1 | 0 | . | . | .
CN1CCSc2ccc(C(=O)NCc3cccc(Br)c3)cc21 | 5.7* | -6 | 3 | -5 | 11* | -1 | 1
Cc1cccc2nc(-c3ccccc3)c(-c3ccc(CN4CCC(n5cc(-c6ccccc6)[nH]c5=O)CC4)cc3)nc12 | . | 6 | 1 | . | . | . | .
COc1ccc(N2CCN(C(=O)c3ccccc3Br)CC2)c([N+](=O)[O-])c1 | 14* | 6 | 2 | 1 | 30* | 2 | 18*
